Measurements: ChEMBL document CHEMBL2346529, “The human Aurora kinase inhibitor danusertib is a lead compound for anti-trypanosomal drug discovery via target repurposing” (Eur J Med Chem, 2013)
The source made the active and inactive calls. The calls are words filed in the database; no cut-off is given here.

What was measured:
[1] = Selectivity ratio of EC50 for human MOLT4 cells to EC50 for bloodstream form of Trypanosoma brucei rhodesiense YTat1.1; assay type: ADME, cell-based, MOLT-4; conditions: read-out: Ratio EC50
How it was run: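 Ratio of MOLT-4 EC50 to YTat1.1 EC50. MOLT-4 cells were grown in RPMI 1640 with 20% FBS, seeded at 5×10^4 cells/mL and grown 24 h before compound was added. Treatment used 8 triplicate concentrations between 50 nM and 30 μM for 4 days, followed by a 3 h CellTiter-Blue read at 37°C. The parasite EC50 came from a 48 h CellTiter-Blue dose-response (50 nM–8 μM).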

[2] = test system: Trypanosoma brucei brucei; assay: Antitrypanosomal activity against bloodstream form of Trypanosoma brucei brucei Lister 427 90-13 assessed as inhibition of growth in log phase at 10 uM after 48 hrs by Cell Titer Blue end-point assay; assay type: functional; conditions: Lister 427 90-13, 48 h
How it was run: (§1)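 Log-phase bloodstream-form cells were seeded at 1×10^5 cells/mL and exposed to compound at a single concentration (0.2% DMSO) for 48 h (4 doublings). AnTat1.1A cells were grown in HMI-9 with 10% FBS and 10% Serum Plus. 90-13 cells were grown in HMI-9 with G418 (2.5 μg/mL) and hygromycin B (5 μg/mL). Cells were pelleted and incubated 3 h at 37°C with CellTiter-Blue. Fluorescence was read at 560/590 nm, background-subtracted and normalized to DMSO controls.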

[3] = test system: Trypanosoma brucei brucei; assay: Antitrypanosomal activity against bloodstream form of Trypanosoma brucei brucei assessed as inhibition of growth in log phase at 1 uM after 48 hrs by Cell Titer Blue end-point assay; conditions: read-out: GI
[4] = test system: MOLT-4; assay: Cytotoxicity against human MOLT4 cells assessed as inhibition of cell growth after 4 days by Cell Titer Blue end-point assay; assay type: cell-based; conditions: MOLT-4, 96 h
How it was run: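 MOLT-4 cells in RPMI 1640 with 20% FBS were seeded at 5×10^4 cells/mL and grown 24 h before inhibitor was added. There were 8 concentrations in triplicate, spanning 50 nM to 30 μM final. Treatment lasted 4 days, then CTB was added for 3 h at 37°C. Fluorescence was read at 560Ex/590Em, with cell-free background subtracted and DMSO-only wells taken as 100%. EC50 was fitted from inhibition curves.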

[5] = test system: Trypanosoma brucei rhodesiense; assay: Antitrypanosomal activity against bloodstream form of Trypanosoma brucei rhodesiense YTat1.1 assessed as inhibition of growth in log phase after 48 hrs by Cell Titer Blue end-point assay; assay type: functional, organism-based; conditions: YTat1.1, 48 h
How it was run: (§2)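 Dose-response: at least 8 final concentrations (50 nM–8 μM, 0.2% DMSO), each in triplicate, on log-phase bloodstream-form cells at 1×10^5 cells/mL. Incubation was 48 h at 37°C, 5% CO2, followed by a 3 h CellTiter-Blue fluorescence read with background subtracted. EC50 was derived from inhibition curves. YTat1.1 was culture-adapted from rat blood in HMI-9 with FBS and Serum Plus; its data come from 2–3 independent experiments. 90-13 was grown in HMI-9 with G418 and hygromycin B.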

[6] = test system: Trypanosoma brucei brucei; assay: Antitrypanosomal activity against bloodstream form of Trypanosoma brucei brucei Lister 427 90-13 assessed as inhibition of growth in log phase at 1 uM after 48 hrs by Cell Titer Blue end-point assay; assay type: functional; conditions: Lister 427 90-13, 48 h; how it was run: as §1
[7] = test system: Trypanosoma brucei brucei; assay: Antitrypanosomal activity against bloodstream form of Trypanosoma brucei brucei AnTat1.1A assessed as inhibition of growth in log phase at 1 uM after 48 hrs by Cell Titer Blue end-point assay; assay type: functional; how it was run: as §1
[8] = test system: Trypanosoma brucei brucei; assay: Antitrypanosomal activity against bloodstream form of Trypanosoma brucei brucei AnTat1.1A assessed as inhibition of growth in log phase at 10 uM after 48 hrs by Cell Titer Blue end-point assay; assay type: functional; how it was run: as §1
[9] = test system: Trypanosoma brucei brucei; assay: Antitrypanosomal activity against bloodstream form of Trypanosoma brucei brucei Lister 427 90-13 assessed as inhibition of growth in log phase after 48 hrs by Cell Titer Blue end-point assay; assay type: functional, organism-based; conditions: Lister 427 90-13, 48 h; how it was run: as §2
[10] = test system: Trypanosoma brucei; assay: Inhibition of NH3-AU1 epitope-tagged recombinant Trypanosoma brucei AUK1 expressed in procyclic form trypanosome AnTat1.1 assessed as decrease in myelin basic protein phosphorylation at 500 nM preincubated for 5 mins by pull down assay in presence of [gamma-32P]ATP
How it was run: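 AU1-tagged TbAUK1 came from procyclic AnTat1.1 cells pretreated with 16 μM MG132 for 3 h. Lysate was pre-cleared and immunoprecipitated overnight at 4°C on AU1 beads. Bead kinase was mixed with 160 μg myelin basic protein in Hepes/KCl/NaF/MgCl2/DTT buffer, pH 7.4, with drug preincubated 5 min. Reactions were started with 8 μM ATP plus [γ-32P]ATP and run 30 min at 30°C. Products were read by SDS-PAGE autoradiography.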

[11] = Selectivity ratio of EC50 for human MOLT4 cells to EC50 for bloodstream form of Trypanosoma brucei brucei Lister 427 90-13; assay type: ADME, cell-based, MOLT-4; conditions: read-out: Ratio EC50
How it was run: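 The ratio is MOLT-4 EC50 over T. b. brucei 90-13 EC50. BF 90-13 cells in HMI-9 with G418 and hygromycin B were seeded at 1×10^5 cells/mL and exposed 48 h to 8 concentrations (50 nM–8 μM final, 0.2% DMSO) in triplicate. MOLT-4 cells were treated 4 days. Both were read by CTB fluorescence, with EC50 fitted from inhibition curves.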

| SMILES | selectivity ratio [1] | inhibition at 10 µM [2] [%] | inhibition of growth at 1 µM [3] [%] | EC50 [4] [nM] | EC50 [5] [nM] | inhibition at 1 µM [6] [%] | inhibition at 1 µM [7] [%] | inhibition at 10 µM [8] [%] | EC50 [9] [nM] | inhibition [10] | selectivity ratio [11] |
| --- | --- | --- | --- | --- | --- | --- | --- | --- | --- | --- | --- |
| CN1CCN(c2ccc(C(=O)Nc3n[nH]c4c3CN(C(=O)Cc3cccc5ccccc35)C4)cc2)CC1 | 23 | 100 | > 60 | 14200 | 610 | 26 | 82 | 98 |  |  |  |
| Cc1cc(C)cc(CC(=O)N2Cc3[nH]nc(NC(=O)c4ccc(N5CCN(C)CC5)cc4)c3C2)c1 | 4.3 | 100 | > 60 | 4460 | 1040 | 26 | 85 | 99 | 2560 |  |  |
| CN1CCN(c2ccc(C(=O)Nc3n[nH]c4c3CN(C(=O)CC3CC(=O)c5ccccc53)C4)cc2)CC1 (racemic) |  | 35 |  |  |  | 27 | 34 | 79 |  |  |  |
| COC(C(=O)N1Cc2[nH]nc(NC(=O)c3ccc(N4CCN(C)CC4)cc3)c2C1)c1ccccc1 (racemic) | 6.8 | 25 | > 60 | 4130 | 610 | 15 | 77 | 97 |  |  |  |
| CN1CCN(c2ccc(C(=O)Nc3n[nH]c4c3CN(C(=O)Cc3cc(F)ccc3F)C4)cc2)CC1 |  | 97 |  |  |  | 37 | 6 | 98 |  |  |  |
| CC(C)C(C(=O)N1Cc2[nH]nc(NC(=O)c3ccc(N4CCN(C)CC4)cc3)c2C1)c1ccccc1 (racemic) | 6.3 | 100 | > 60 |  | 400 | 62 | 99 | 99 | 670 |  |  |
| CCc1cccc(CC)c1NC(=O)N1Cc2[nH]nc(NC(=O)c3ccc(N4CCN(C)CC4)cc3)c2C1 [PHA-680632] |  |  |  | 220 | 1250 |  |  |  | 4000 | Active |  |
| CN1CCN(c2ccc(C(=O)Nc3n[nH]c4c3CN(C(=O)Cc3cccc(Cl)c3)C4)cc2)CC1 | 6.9 | 98 | > 60 | 4000 | 580 | 33 | 35 | 98 | 850 |  |  |
| Cc1[nH]c2ccccc2c1CC(=O)N1Cc2[nH]nc(NC(=O)c3ccc(N4CCN(C)CC4)cc3)c2C1 | 1 | 63 | > 60 |  | 1200 | 34 | 62 | 98 |  |  |  |
| CO[C@@H](C(=O)N1Cc2[nH]nc(NC(=O)c3ccc(N4CCN(C)CC4)cc3)c2C1)c1ccccc1 [DANUSERTIB] |  |  |  |  | 150 |  |  |  | 600 | Active |  |
| CN1CCN(c2ccc(C(=O)Nc3n[nH]c4c3CN(C(=O)Cc3cc(F)cc(F)c3)C4)cc2)CC1 | 0.7 | 99 | > 60 | 630 | 910 | 37 | 98 | 98 | 590 |  |  |
| CN1CCN(c2ccc(C(=O)Nc3n[nH]c4c3CN(C(=O)Cc3ccc(F)cc3F)C4)cc2)CC1 |  | 62 |  |  |  | 40 | 6 | 98 |  |  |  |
| Cc1ccc(C(C)C(=O)N2Cc3[nH]nc(NC(=O)c4ccc(N5CCN(C)CC5)cc4)c3C2)cc1 (racemic) | 6.4 | 100 | > 60 | 5480 | 860 | 19 | 19 | 100 |  |  |  |
| Cc1ccc(C)c(CC(=O)N2Cc3[nH]nc(NC(=O)c4ccc(N5CCN(C)CC5)cc4)c3C2)c1 | 2.2 | 100 | > 60 | 2650 | 1200 | 18 | 34 | 99 |  |  |  |
| CN1CCN(c2ccc(C(=O)Nc3n[nH]c4c3CN(C(=O)Cc3c(F)cccc3F)C4)cc2)CC1 |  | 66 |  |  |  | 32 | 20 | 97 |  |  |  |
| CO[C@@H](C(=O)N1Cc2n[nH]c(NC(=O)c3ccc(N4CCN(C)CC4)cc3)c2C1)c1ccccc1 [DANUSERTIB] | 1 |  |  |  |  |  |  |  |  |  | 0.25 |
| Cc1nc(CC(=O)N2Cc3[nH]nc(NC(=O)c4ccc(N5CCN(C)CC5)cc4)c3C2)cs1 |  | 14 |  |  |  | 8 | 23 | 53 |  |  |  |
| CN1CCN(c2ccc(C(=O)Nc3n[nH]c4c3CN(C(=O)Cc3c(F)cc(F)cc3F)C4)cc2)CC1 |  | 72 |  |  |  | 41 | 23 | 100 |  |  |  |
| CCc1cccc(CC)c1NC(=O)N1Cc2n[nH]c(NC(=O)c3ccc(N4CCN(C)CC4)cc3)c2C1 [PHA-680632] | 0.18 |  |  |  |  |  |  |  |  |  | 0.06 |
| CN1CCN(c2ccc(C(=O)Nc3n[nH]c4c3CN(C(=O)Cc3c(F)ccc(F)c3F)C4)cc2)CC1 | 6.9 | 77 | > 60 | 2220 | 320 | 14 | 52 | 98 |  |  |  |
| CN1CCN(c2ccc(C(=O)Nc3n[nH]c4c3CN(C(=O)c3ccccc3)C4)cc2)CC1 |  |  |  | 540 |  |  |  |  | 11100 | inactive | 0.05 |
| CN1CCN(c2ccc(C(=O)Nc3n[nH]c4c3CN(C(=O)Nc3ccccc3)C4)cc2)CC1 |  |  |  | 3550 |  |  |  |  | 6100 | Active | 0.58 |
| CCS(=O)(=O)Nc1ccc2c(c1)/C(=C(/Nc1ccc(CN3CCCCC3)cc1)c1ccccc1)C(=O)N2 |  |  |  |  |  |  |  |  |  | Active |  |
| CN1CCN(c2ccc(C(=O)Nc3n[nH]c4c3CN(C(=O)Cc3cc(F)cc(F)c3F)C4)cc2)CC1 | 1.2 | 94 | > 60 | 2310 | 2000 | 26 | 44 | 99 |  |  |  |
| Cc1nc(C)c(CC(=O)N2Cc3[nH]nc(NC(=O)c4ccc(N5CCN(C)CC5)cc4)c3C2)s1 |  | 12 |  |  |  | 6 | 13 | 35 |  |  |  |
| Cc1ccc(S(=O)(=O)N2Cc3[nH]nc(NC(=O)c4ccc(N5CCN(C)CC5)cc4)c3C2)cc1 |  |  |  | 940 |  |  |  |  | 5700 | Active | 0.16 |
| CN1CCN(c2ccc(C(=O)Nc3n[nH]c4c3CN(C(=O)Cc3ccc(F)c(F)c3)C4)cc2)CC1 |  | 53 |  |  |  | 29 | 18 | 98 |  |  |  |
